In the library only some 2.3% were active in any assay of this set; here they are far more common.
Fam108B inh = counter-screen for RBBP9 inhibitors: inhibitors of mouse Fam108B. recombinant Fam108B, FP-Rh probe fluorescence polarization. inhibition, % at 9.51 µM. 300,000 tested, 0.33% active;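 active = inhibition above the screen mean inhibition plus 3 SD, computed separately per campaign, cut at about 18% in these data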;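 note: inhibitors lower polarization as less probe binds the enzyme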
PAD4 FP inh = PAD4 (human) enzyme inhibition | recombinant PAD4, RCA probe fluorescence polarization | Q9UM07 | AID 485272 | inhibition, % at 6.36 µM | 330,000 tested, 0.41% active;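 active = percent inhibition above a cutoff equal to the mean of all tested compounds plus 3 SD, cut at about 15% in these data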
PRMT1 FP inh = PRMT1 (human) inhibition, primary screen. 370,000 tested, 1.3% active. Q99873. inhibition, % at 2.79 µM. recombinant PRMT1, activity-based probe fluorescence polarization;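 active = inhibition above about 21% made by adding two undisclosed values, limit read from the data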
Target sequence (Q99873 whole entry, looked up): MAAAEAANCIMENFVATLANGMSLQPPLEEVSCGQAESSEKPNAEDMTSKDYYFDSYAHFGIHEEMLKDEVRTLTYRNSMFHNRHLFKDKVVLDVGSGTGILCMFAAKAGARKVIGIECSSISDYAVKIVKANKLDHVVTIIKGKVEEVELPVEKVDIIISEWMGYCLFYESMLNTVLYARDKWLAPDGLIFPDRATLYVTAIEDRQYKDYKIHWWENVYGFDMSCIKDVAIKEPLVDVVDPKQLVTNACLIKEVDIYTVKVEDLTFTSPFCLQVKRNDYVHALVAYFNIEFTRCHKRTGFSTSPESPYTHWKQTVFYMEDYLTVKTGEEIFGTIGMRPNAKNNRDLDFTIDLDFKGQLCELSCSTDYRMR
RBBP9 inh = inhibitors of human serine hydrolase RBBP9. 220,000 tested, 0.2% active. recombinant RBBP9, FP-Rh probe fluorescence polarization. inhibition, % at 7.94 µM. AID 1515;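 active = inhibition above the campaign mean of all tested compounds plus 3 SD, cut at about 14% in these data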
Target sequence (O75884 whole entry, looked up): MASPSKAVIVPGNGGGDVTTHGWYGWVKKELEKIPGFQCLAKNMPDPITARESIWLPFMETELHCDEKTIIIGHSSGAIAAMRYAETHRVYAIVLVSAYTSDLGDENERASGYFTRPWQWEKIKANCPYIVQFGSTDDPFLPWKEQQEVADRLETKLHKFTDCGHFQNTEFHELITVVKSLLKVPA
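Test system – recombinant human RBBP9 · Input – RBBP9 2.5 µM in dispensing solution, pre-mixing · Medium – Tris buffer pH 8.0, NaCl, Pluronic · Schedule – preincubation 30 min plus labeling 45 min at 25 °C · Measured by – fluorescence polarization · Measure – % inhibition · Controls – DMSO and no-protein wells · Replicates – one well per compound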
PME-1 primary = blocks human protein phosphatase methylesterase 1; recombinant PME-1, FP-Rh probe fluorescence polarization; inhibition, % at 5.9 µM; 320,000 tested, 0.53% active;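 active = inhibition above the campaign mean of all compounds plus 3 SD, cut at about 26% in these data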;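 note: competitive labeling of PME-1 active site by serine hydrolase directed probe; inhibitors block probe labeling so polarization falls and inhibition rises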
GSTO1 counter = blocks human GSTO1 in RBBP9 counter-screen; P78417; recombinant GSTO1, activity-based probe fluorescence polarization; inhibition, % at 5.96 µM; 300,000 tested, 1.1% active; AID 1974;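 active = inhibition above the campaign mean inhibition plus 3 SD, cut at about 35% in these data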
A number is an active result; . = inactive; / = not tested or not shown.

SMILES	Fam108B inh	PAD4 FP inh	PRMT1 FP inh	RBBP9 inh	PME-1 primary	GSTO1 counter
N#C/C(=C\c1ccc(O)cc1)C(=O)O	/	/	.	/	/	/
COc1cc(/C=C2\C(=O)NC(=O)N(CCc3ccc(F)cc3)C2=O)ccc1O	.	.	24.4	.	.	.
O=C(Cn1cnc2ccccc2c1=O)NCC(=O)N1CCC2(CC1)OCCO2	.	.	.	.	.	.
Cc1nn(Cc2ccccc2)c(C)c1C(=O)NCc1ccccc1F	.	.	.	.	.	.
CCN1C(=O)NC(=O)/C(=C\c2ccc(N3CCOCC3)cc2OC)C1=O	.	.	21.2	.	.	.
Cc1cccc(C(=O)Nc2ccc3c(c2)CC2(C(=O)N(C)C(=O)N(C)C2=O)C2CCCN32)c1 (configuration not stated)	.	.	/	/	.	.
O=C1NC(=O)N(Cc2cccs2)C(=O)/C1=C/c1ccc(N2CCOCC2)cc1	.	.	.	.	.	.
Cc1c(N=Cc2c(O)n(Cc3ccco3)c(=O)[nH]c2=O)c(=O)n(-c2ccccc2)n1C	.	.	.	.	.	.
O=C(O)c1cccc2c1NC(c1cccc([N+](=O)[O-])c1)C1CC(Sc3ccccc3[N+](=O)[O-])C(Cl)C21 (configuration not stated)	/	/	22.8	.	/	/
COc1cc(/C=C2\C(=O)NC(=O)N(c3ccccc3)C2=O)cc(OC)c1OC	.	.	.	.	.	.
CN(C)C1(c2nnnn2CCOC(=O)Nc2ccc(Cl)cc2)CCCCC1	.	.	.	.	37.1	.
Cn1c(O)c(C=Nc2cccc(C(F)(F)F)c2)c(=O)n(C)c1=O	.	.	22.1	/	.	.
O=C(O)c1ccc2c(c1)C1C(Cl)C(Sc3ccccc3[N+](=O)[O-])CC1C(c1cccc([N+](=O)[O-])c1)N2 (configuration not stated)	/	/	/	.	/	/
CCOC(=O)c1cn2nc(OP(=S)(OCC)OCC)cc2nc1C	.	.	.	.	.	.
COc1cc(/C=C/c2nc3ccccc3c(=O)n2-c2cccc(O)c2)ccc1O	.	.	.	.	36.2	.
N#Cc1ccccc1Cn1cc(C(=O)C2CC2)c2ccccc21	.	.	.	.	62.7	.
CN[C@H]1C[C@H]2O[C@@](C)([C@H]1OC)n1c3ccccc3c3c4c(c5c6ccccc6n2c5c31)C(=O)NC4	47.9	.	/	.	52.3	.
CCC(C)N1C(=O)/C(=C/c2ccc3c(c2)CCN3CCCCl)C(=O)NC1=S (configuration not stated)	.	.	.	.	.	36.7
CCOC(=O)COc1ccc(/C=C2\C(=O)NC(=S)N(c3ccc(OC)cc3)C2=O)cc1OC	.	.	22.6	/	.	.
CCN(CC)C(=O)c1ccc2c(c1)C1C=CCC1C(C(=O)O)N2 (configuration not stated)	/	/	49.0	/	/	/
CC(C)(O)[C@@H]1[C@H]2OC(=O)[C@@H]1[C@]1(O)C[C@H]3O[C@]34C(=O)O[C@H]2[C@]14C (tested in a mixture with another compound)	.	.	/	/	.	.
COc1ccc2c(c1OC)C(=O)OC2c1c(O)n(C2CCCCC2)c(=O)[nH]c1=O (configuration not stated)	.	.	23.4	.	.	.
C=CCN1CC[C@]23c4c5ccc(O)c4O[C@H]2/C(=N/NC(=O)c2ccccc2)CC[C@@]3(O)[C@H]1C5	.	.	.	/	.	.
O=C(c1cn(Cc2ccccc2)c2ccccc12)C1CC1	.	.	.	.	.	.
O=C1NC(=O)N(Cc2ccccc2)C(=O)/C1=C\N1CCCc2ccccc21	.	.	.	.	.	38.1
SMILES	Fam108B inh	PAD4 FP inh	PRMT1 FP inh	RBBP9 inh	PME-1 primary	GSTO1 counter
CCOc1ccc(NC(=O)c2c(C)nn(Cc3ccccc3)c2Cl)cc1	.	.	.	.	.	.
CN1C(=O)NC(=O)/C(=C/c2ccc([N+](=O)[O-])o2)C1=O	.	.	23.7	.	.	.
O=C1NC(=O)N(Cc2ccccc2)C(=O)/C1=C\c1ccco1	.	.	.	.	.	.
Cc1c(N=Nc2c(O)n(C)c(=O)n(C)c2=O)c(=O)n(-c2ccccc2)n1C	.	.	.	.	.	39.1
CCC(=O)N1N=C2C3CCN(CC3)C2C1c1ccccc1 (configuration not stated)	.	.	.	.	.	.
Cc1ccccc1-n1c(-c2ccoc2)nc2ccccc2c1=O	.	.	.	.	.	.
Cc1ccc(S(=O)(=O)N2Cc3cnnn3-c3ccccc3C2C#N)cc1 (configuration not stated)	/	/	.	/	/	/
CC(C)CCOP(N)(=O)Oc1ccccc1Cl (configuration not stated)	.	.	.	/	30.4	.
CCC(=O)c1cn(Cc2ccccc2C#N)c2ccccc12	.	.	.	.	35.2	.
COC(=O)C1=C(c2ccc(OC)c(OC)c2)C[C@@H]2CC[C@H]1N2C(=O)NCCO	/	.	.	/	.	/
Cc1ccc(N2C(=O)NC(=O)/C(=C/C=C/c3ccco3)C2=O)cc1	.	.	24.0	.	.	.
O=C1NC(=O)N(CCC2=CCCCC2)C(=O)/C1=C/c1ccc(O)cc1	.	.	.	.	.	35.4
NS(=O)(=O)c1ccc(-c2ccc(C=C3C(=O)NC(=O)NC3=O)o2)cc1	.	.	.	/	.	.
NP(=O)(OCCCc1ccccc1)Oc1ccccc1Cl (configuration not stated)	.	.	.	/	59.4	.
C[C@@H]1CNCCN1c1ccc(N2CC[C@@H](O)C2)c(C#N)c1	/	/	.	/	/	/
CCC(C)NC(=O)c1c(N)n(CCCOC)c2nc3ccccc3nc12 (configuration not stated)	.	.	.	.	.	61.1
CC1=NN(c2ccccc2)C(=O)C1/C=C1/C(=O)NC(=O)N(c2cc(C)cc(C)c2)C1=O (configuration not stated)	.	15.9	.	.	.	.
COc1ccc(/C=C2\C(=O)NC(=O)N(CCC3=CCCCC3)C2=O)c(OC)c1	.	.	.	.	.	.
Oc1cc(Cl)c(Cl)c(Cl)c1Cl	/	/	.	/	/	/
O=c1[nH]c(=S)[nH]c(O)c1N=Nc1cc(S(=O)(=O)Nc2ccc(Cl)cc2)ccc1Cl	/	.	.	/	41.1	/
CCOc1ccccc1N=C1SCCCN1C	.	.	.	.	.	.
CN1C(=O)N(C)C(=O)C2(Sc3ccccc3C2=O)C1=O	.	.	27.1	.	.	.
CN1C(=O)NC(=O)/C(=C\c2ccc([N+](=O)[O-])o2)C1=O	.	.	/	.	.	.
Cc1ccc(N2CCNCC2C)cc1 (configuration not stated)	/	/	.	/	/	/
O=C1NC(=O)N(CCC2=CCCCC2)C(=O)/C1=C/c1cccs1	.	.	.	.	.	.
CCCCn1c(NC(=O)c2ccc(Br)o2)c(C(=O)OCC)c2nc3ccccc3nc21	58.5	71.8	.	.	33.5	89.8
